Measurements taken from ChEMBL document CHEMBL4387702, “Design and synthesis novel di-carbonyl analogs of curcumin (DACs) act as potent anti-inflammatory agents against LPS-induced acute lung injury (ALI)” (Eur J Med Chem, 2019).

Experiments:
Type in all cases: ADME, organism-based
Conditions in all cases: in vivo
[1] = AUC (0 to t) in Sprague-Dawley rat at 50 mg/kg, po by UHPLC-MS/MS analysis
Method in brief: (§1)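 Male Sprague-Dawley rats (250 ± 20 g) fasted overnight with free access to water, n = 5 per route. Intravenous dose was 5 mg/kg; the intragastric dose is printed as 20 mg/kg in the methods and 50 mg/kg in the table. Tail blood was taken at 0.083, 0.25, 0.5, 1, 2, 4, 6, 9, 12 and 24 h. Samples were centrifuged (12000 rpm, 10 min), deproteinized with 2 volumes of acetonitrile, re-centrifuged and quantified by UHPLC-MS/MS.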

[2] = AUC (0 to t) in Sprague-Dawley rat at 5 mg/kg, iv by UHPLC-MS/MS analysis; method in brief: as §1
[3] = AUC (0 to infinity) in Sprague-Dawley rat at 50 mg/kg, po by UHPLC-MS/MS analysis; design: dose 50 mg/kg, time infinity, route oral; method in brief: as §1
[4] = AUC (0 to infinity) in Sprague-Dawley rat at 5 mg/kg, iv by UHPLC-MS/MS analysis; design: dose 5 mg/kg, route intravenous, time infinity; method in brief: as §1
[5] = MRT (0 to t) in Sprague-Dawley rat at 50 mg/kg, po by UHPLC-MS/MS analysis; method in brief: as §1
[6] = MRT (0 to infinity) in Sprague-Dawley rat at 50 mg/kg, po by UHPLC-MS/MS analysis; method in brief: as §1
[7] = Half life in Sprague-Dawley rat at 50 mg/kg, po by UHPLC-MS/MS analysis; method in brief: as §1
[8] = Half life in Sprague-Dawley rat at 5 mg/kg, iv by UHPLC-MS/MS analysis; method in brief: as §1
[9] = Tmax in Sprague-Dawley rat at 5 mg/kg, iv by UHPLC-MS/MS analysis
Method in brief: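 Male SD rats (250 ± 20 g), fasted overnight with water ad libitum, dosed intravenously or intragastrically, n = 5. Tail blood taken at 0.083, 0.25, 0.5, 1, 2, 4, 6, 9, 12 and 24 h post-dose and centrifuged 12000 rpm, 10 min. Supernatant mixed with 2 volumes acetonitrile, vortexed and re-centrifuged. Drug measured by UHPLC-MS/MS; PK parameters derived from time-concentration data.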

[10] = Apparent clearance during terminal phase in Sprague-Dawley rat at 5 mg/kg, iv by UHPLC-MS/MS analysis; method in brief: as §1
[11] = Apparent volume of distribution during terminal phase in Sprague-Dawley rat at 50 mg/kg, po by UHPLC-MS/MS analysis; method in brief: as §1
[12] = Apparent volume of distribution during terminal phase in Sprague-Dawley rat at 5 mg/kg, iv by UHPLC-MS/MS analysis; method in brief: as §1
[13] = Cmax in Sprague-Dawley rat at 50 mg/kg, po by UHPLC-MS/MS analysis; design: dose 50 mg/kg, route oral; method in brief: as §1
[14] = Cmax in Sprague-Dawley rat at 5 mg/kg, iv by UHPLC-MS/MS analysis; design: dose 5 mg/kg, route intravenous; method in brief: as §1

## COc1cc(/C=C/C(=O)N2CCC/C(=C\c3cc(OC)c(OC)c(OC)c3)C2=O)ccc1OC(C)=O
[1]
  AUC(0-t): 231 ng·h/mL
[2]
  AUC(0-t): 34.4 ng·h/mL
[3]
  AUC: 325.6 ng·h/mL
[4]
  AUC: 122.4 ng·h/mL
[5]
  MRT last: 7.8 h
[6]
  MRT inf: 12.3 h
[7]
  t1/2: 6.7 h
[8]
  t1/2: 0.2 h
[9]
  Tmax: 6 min
[10]
  CLz/F: 404.4 L/h/kg
[11]
  Vz/F: 827.1 L/kg
[12]
  Vz/F: 59.5 L/kg
[13]
  Cmax: 113 ng/mL
[14]
  Cmax: 16.4 ng/mL
